{
  "source": "ChEMBL document CHEMBL1151422",
  "about": "“Effect of antimicrobial compounds on Balamuthia mandrillaris encystment and human brain microvascular endothelial cell cytopathogenicity” (Antimicrob Agents Chemother, 2007)",
  "key": {"Balamuthia mandrillaris [1]": {"system": "Balamuthia mandrillaris", "assay": "Antimicrobial activity against Balamuthia mandrillaris ATCC 50209 infected in HBMEC assessed as inhibition of amoeba-induced cytopathogenicity at 100 uM after 24 hrs by LDH release assay", "type": "functional", "settings": "ATCC 50209, 24 h", "how_it_was_run": "(§1)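 B. mandrillaris ATCC 50209 (grown on host-cell feeder layers) pretreated with drug for 45 min in serum-free medium, then added at 10^5 amoebae/well, with inhibitor still present, to primary HBMEC monolayers (RPMI 1640, 10% FBS, 10% NuSerum). Incubation at 37°C, 5% CO2, up to 24 h. Cytotoxicity read as LDH release into supernatant. Percent inhibition is relative to amoebae alone; mean ± SE.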"}, "Balamuthia mandrillaris [2]": {"system": "Balamuthia mandrillaris", "assay": "Antimicrobial activity against Balamuthia mandrillaris ATCC 50209 infected in HBMEC assessed as inhibition of amoeba-induced cytopathogenicity at 200 uM after 24 hrs by LDH release assay", "type": "functional", "settings": "ATCC 50209, 24 h", "how_it_was_run": "as §1"}, "Balamuthia mandrillaris [3]": {"system": "Balamuthia mandrillaris", "assay": "Antimicrobial activity against Balamuthia mandrillaris ATCC 50209 infected in HBMEC assessed as inhibition of encystment at 500 uM after 7 days", "type": "functional", "settings": "ATCC 50209, 168 h", "how_it_was_run": "(§2)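 Trophozoites (>95%) held at 2 × 10^5/ml in RPMI 1640 with drug at 37°C for 48 h. SDS (0.5% final) lyses the remaining trophozoites, and a hemocytometer count is taken before and after SDS. % encystment = post-SDS/pre-SDS × 100, and percent inhibition is calculated from it; mean ± SE. For viability, cysts made before SDS were placed on HBMEC monolayers for up to 7 days and watched for trophozoite emergence.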"}, "Balamuthia mandrillaris [4]": {"system": "Balamuthia mandrillaris", "assay": "Antimicrobial activity against Balamuthia mandrillaris ATCC 50209 infected in HBMEC assessed as inhibition of encystment at 100 uM after 7 days", "type": "functional", "settings": "ATCC 50209, 168 h", "how_it_was_run": "as §2"}, "Balamuthia mandrillaris [5]": {"system": "Balamuthia mandrillaris", "assay": "Antimicrobial activity against Balamuthia mandrillaris ATCC 50209 infected in HBMEC assessed as inhibition of encystment at 200 uM after 7 days", "type": "functional", "settings": "ATCC 50209, 168 h", "how_it_was_run": "as §2"}, "Balamuthia mandrillaris [6]": {"system": "Balamuthia mandrillaris", "assay": "Antimicrobial activity against Balamuthia mandrillaris ATCC 50209 infected in HBMEC assessed as inhibition of amoeba-induced cytopathogenicity at 10 uM after 24 hrs by LDH release assay", "type": "functional", "settings": "ATCC 50209, 24 h", "how_it_was_run": "as §1"}, "Balamuthia mandrillaris [7]": {"system": "Balamuthia mandrillaris", "assay": "Antimicrobial activity against Balamuthia mandrillaris ATCC 50209 infected in HBMEC assessed as inhibition of encystment at 50 uM after 7 days", "type": "functional", "settings": "ATCC 50209, 168 h", "how_it_was_run": "as §2"}, "Balamuthia mandrillaris [8]": {"system": "Balamuthia mandrillaris", "assay": "Antimicrobial activity against Balamuthia mandrillaris ATCC 50209 infected in HBMEC assessed as inhibition of encystment at 10 uM […]", "type": "functional", "how_it_was_run": "as §2"}, "Balamuthia mandrillaris [9]": {"system": "Balamuthia mandrillaris", "assay": "Antimicrobial activity against Balamuthia mandrillaris ATCC 50209 infected in HBMEC assessed as inhibition of amoeba-induced cytopathogenicity at 50 uM after 24 hrs by LDH release assay", "type": "functional", "settings": "ATCC 50209, 24 h", "how_it_was_run": "as §1"}, "Balamuthia mandrillaris [10]": {"system": "Balamuthia mandrillaris", "assay": "Antimicrobial activity against Balamuthia mandrillaris ATCC 50209 infected in HBMEC assessed as inhibition of amoeba-induced cytopathogenicity at 10 ug/mL after 24 hrs by LDH release assay", "type": "functional", "settings": "ATCC 50209, 24 h", "how_it_was_run": "as §1"}, "Balamuthia mandrillaris [11]": {"system": "Balamuthia mandrillaris", "assay": "Antimicrobial activity against Balamuthia mandrillaris ATCC 50209 infected in HBMEC assessed as inhibition of encystment at 5 ug/mL after 7 days", "type": "functional", "settings": "ATCC 50209, 168 h", "how_it_was_run": "as §2"}, "Balamuthia mandrillaris [12]": {"system": "Balamuthia mandrillaris", "assay": "Antimicrobial activity against Balamuthia mandrillaris ATCC 50209 infected in HBMEC assessed as inhibition of amoeba-induced cytopathogenicity at 5 ug/mL after 24 hrs by LDH release assay", "type": "functional", "settings": "ATCC 50209, 24 h", "how_it_was_run": "as §1"}, "Balamuthia mandrillaris [13]": {"system": "Balamuthia mandrillaris", "assay": "Antimicrobial activity against Balamuthia mandrillaris ATCC 50209 infected in HBMEC assessed as inhibition of encystment at 10 ug/mL after 7 days", "type": "functional", "settings": "ATCC 50209, 168 h", "how_it_was_run": "as §2"}, "[14]": {"assay": "Cytotoxicity against HBMEC assessed as LDH release at 10 ug/mL", "settings": "human"}},
  "data": [
    {"compound": "C[C@@H]1C[C@@H]([C@H](O)CC2CC(=O)NC(=O)C2)C(=O)[C@@H](C)C1", "note": "[CYCLOHEXIMIDE]", "values": [
      {"measurement": "inhibition at 100 µM", "setting": "Balamuthia mandrillaris [1]", "value": 44, "unit": "%"},
      {"measurement": "inhibition at 200 µM", "setting": "Balamuthia mandrillaris [2]", "value": 0, "unit": "%"},
      {"measurement": "inhibition at 500 µM", "setting": "Balamuthia mandrillaris [3]", "value": 98.4, "unit": "%"},
      {"measurement": "inhibition at 100 µM", "setting": "Balamuthia mandrillaris [4]", "value": 94, "unit": "%"},
      {"measurement": "inhibition at 200 µM", "setting": "Balamuthia mandrillaris [5]", "value": 95, "unit": "%"}
    ]},
    {"compound": "C=C1[C@@H](C)[C@H]2[C@H](Cc3ccccc3)NC(=O)[C@]23[C@H](OC(C)=O)/C=C/[C@@](C)(O)C(=O)[C@@H](C)C/C=C/[C@H]3[C@@H]1O", "note": "[CYTOCHALASIN D]", "values": [
      {"measurement": "inhibition at 10 µM", "setting": "Balamuthia mandrillaris [6]", "value": 13, "unit": "%"},
      {"measurement": "inhibition at 50 µM", "setting": "Balamuthia mandrillaris [7]", "value": 64, "unit": "%"},
      {"measurement": "inhibition at 10 µM", "setting": "Balamuthia mandrillaris [8]", "value": 42, "unit": "%"},
      {"measurement": "inhibition at 100 µM", "setting": "Balamuthia mandrillaris [4]", "value": 76, "unit": "%"},
      {"measurement": "inhibition at 50 µM", "setting": "Balamuthia mandrillaris [9]", "value": 42, "unit": "%"}
    ]},
    {"compound": "CCC[C@@H]1C[C@@H](C(=O)N[C@@H]([C@H]2O[C@H](SC)[C@H](O)[C@@H](O)[C@H]2O)[C@H](C)Cl)N(C)C1", "note": "[CLINDAMYCIN]", "values": [
      {"measurement": "inhibition at 10 µg/mL", "setting": "Balamuthia mandrillaris [10]", "value": 10, "unit": "%"},
      {"measurement": "inhibition at 5 µg/mL", "setting": "Balamuthia mandrillaris [11]", "value": 4, "unit": "%"},
      {"measurement": "inhibition at 5 µg/mL", "setting": "Balamuthia mandrillaris [12]", "value": 16, "unit": "%"},
      {"measurement": "inhibition at 10 µg/mL", "setting": "Balamuthia mandrillaris [13]", "value": 0, "unit": "%"}
    ]},
    {"compound": "C[C@@H]1CC[C@H]2[C@@H](C)C(=O)O[C@@H]3O[C@@]4(C)CC[C@@H]1[C@]32OO4", "note": "[ARTEMISININ]", "values": [
      {"measurement": "inhibition at 10 µg/mL", "setting": "Balamuthia mandrillaris [10]", "value": 45, "unit": "%"},
      {"measurement": "inhibition at 5 µg/mL", "setting": "Balamuthia mandrillaris [11]", "value": 37, "unit": "%"},
      {"measurement": "inhibition at 5 µg/mL", "setting": "Balamuthia mandrillaris [12]", "value": 34, "unit": "%"},
      {"measurement": "inhibition at 10 µg/mL", "setting": "Balamuthia mandrillaris [13]", "value": 52, "unit": "%"}
    ]},
    {"compound": "Nc1nc(=O)[nH]cc1F", "note": "[FLUCYTOSINE]", "values": [
      {"measurement": "inhibition at 10 µg/mL", "setting": "Balamuthia mandrillaris [10]", "value": 61, "unit": "%"},
      {"measurement": "inhibition at 5 µg/mL", "setting": "Balamuthia mandrillaris [11]", "value": 43, "unit": "%"},
      {"measurement": "inhibition at 5 µg/mL", "setting": "Balamuthia mandrillaris [12]", "value": 20, "unit": "%"},
      {"measurement": "inhibition at 10 µg/mL", "setting": "Balamuthia mandrillaris [13]", "value": 56, "unit": "%"}
    ]},
    {"compound": "CC(=O)N1CCN(c2ccc(OCC3COC(Cn4ccnc4)(c4ccc(Cl)cc4Cl)O3)cc2)CC1", "note": "(configuration not stated) [KETOCONAZOLE]", "values": [
      {"measurement": "inhibition at 10 µg/mL", "setting": "Balamuthia mandrillaris [10]", "value": 88.5, "unit": "%"},
      {"measurement": "inhibition at 5 µg/mL", "setting": "Balamuthia mandrillaris [11]", "value": 0, "unit": "%"},
      {"measurement": "Activity", "setting": "[14]", "value": "< 5", "unit": "%"},
      {"measurement": "inhibition at 5 µg/mL", "setting": "Balamuthia mandrillaris [12]", "value": 14, "unit": "%"},
      {"measurement": "inhibition at 10 µg/mL", "setting": "Balamuthia mandrillaris [13]", "value": 0, "unit": "%"}
    ]}
  ]
}
